Screening data (PubChem BioAssay)
The sample as a whole holds a higher share of hits than the screen did.
NALP1 yeast inh – inhibitors of NALP1 inflammasome in yeast. AID 2071. S. cerevisiae NALP1/ASC/caspase-1 growth, X-gal OD620, 72 h. inhibition, % at 10 µM. 280,000 compounds, 0.61% hits; in the data active = inhibition mostly above about 24%, no sharp cut-off; inactive = mostly below about 32%
NLRP3 yeast inh – NALP3 inhibition in yeast; Yeast reconstituted NLRP3/ASC/caspase-1, beta-gal luminescence, 24 h; 330,000 compounds, 0.39% hits; inhibition, % at 10 µM;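 active = inhibition of 50% or more; inactive = inhibition below 50%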;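 note: plate controls were induced DMSO wells for no effect and uninduced yeast grown without galactose for full effect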
Calb FLC – affects C. albicans growth with fluconazole. growth inhibition, % (concentration not given with the values). C. albicans CaCi-2 + fluconazole, Alamar Blue growth, 48 h. 300,000 compounds, 0.57% hits;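 active = growth inhibition above about 58% in most replicates, limit read from the data, passing the limit was not always enough; inconclusive = exactly half the replicates above a set limit; inactive = most replicates below a set limit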;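 note: all wells also contain fluconazole at 8 µg/ml as a sub-toxic cotreatment; 0% = median of DMSO wells and 100% = median of geldanamycin control wells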
PolyA inhibitor – yeast polyadenylation inhibition. S. cerevisiae SKY197-pL101 polyadenylation reporter, beta-gal luminescence; efflux-impaired pdr1/pdr3 knockout yeast; score 100 = 6 SD above DMSO. activity score, % at 12 µM. 300,000 compounds, 0.02% hits;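 active = lowest replicate activity score at least 50, where 100 means six control SD above control mean; inconclusive = lowest score under 50 but half or more replicates reach 50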;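 note: yeast exposed to compound for 9 h at 30 °C; higher score means more reporter readthrough which indicates perturbed polyadenylation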
T cruzi repl – T. cruzi replication inhibition | T. cruzi beta-gal in NIH3T3, luminescence, 90 h | inhibition, % (concentration not given with the values) | 300,000 compounds, 1.4% hits | AID 1885;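 active = mean inhibition across valid replicates above about 55%, limit read from the data; inconclusive = mean below that limit but half or more replicates reach it; inactive = mean below it, under half of replicates reach it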;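 note: signal also drops with host cell toxicity which is not excluded here; 0% = plate median of DMSO wells and 100% = zero luminescence signal; higher percent means less beta-gal luminescence so fewer parasites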
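System: NIH/3T3 fibroblasts plus reporter T. cruzi. Medium: DMEM plus 2% FBS. Probe or stimulus: 5000 reporter trypomastigotes per well. Compound: single 50 nL compound addition per well in DMSO. Incubation: co-culture of at least 90 h after 3 h attachment. Detection: GalScreen β-gal luminescence, detergent lysis, 60 min. Evaluation: parasite load inhibition, %.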
L major viab – Leishmania major promastigote growth inhibition; Leishmania major promastigotes, resazurin fluorescence viability; inhibition, % at 10 µM; 200,000 compounds, 9% hits; in the data active = inhibition above about 50%;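 note: promastigotes grown with compound for 44 hours at 28 °C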
* hit, by the source's call.

For CC1(C)CC2CC(C)(CN2S(=O)(=O)c2ccc(C(=O)Nc3ccc(Cl)c(S(=O)(=O)N4CCOCC4)c3)cc2)C1 (configuration not stated) the results were NALP1 yeast inh -3, NLRP3 yeast inh 18, Calb FLC 30, PolyA inhibitor 0, T cruzi repl 63* and L major viab 97*.
For CSCc1nc2scc(-c3ccccc3)c2c(=O)[nH]1 the results were NALP1 yeast inh -10, Calb FLC -33, PolyA inhibitor -6, T cruzi repl -2 and L major viab 18.
Screening CC(C)(C)c1ccc(CN(Cc2ccccc2)C(c2ccccn2)c2nnnn2C(C)(C)C)cc1 (configuration not stated) returned NALP1 yeast inh 5, NLRP3 yeast inh 17, Calb FLC -5, PolyA inhibitor 6, T cruzi repl 62* and L major viab 77*.
`CC(C)(C)c1ccc(C(=O)CC(Sc2ccc(Cl)cc2)C(=O)O)cc1` (configuration not stated) gave NALP1 yeast inh 9, NLRP3 yeast inh 10, Calb FLC 0, PolyA inhibitor -20, T cruzi repl 60* and L major viab 78*.
Screening CCOC(=O)c1c(C)[nH]c(C(=O)OCC(=O)N(CC(C)C)c2c(N)n(Cc3ccccc3)c(=O)[nH]c2=O)c1C returned NLRP3 yeast inh 11, Calb FLC 35, PolyA inhibitor -2 and T cruzi repl 2.
For C[C@H](CO)N1C[C@H](C)[C@@H](CN(C)S(=O)(=O)c2ccccc2)Oc2ccc(NC(=O)CCC(F)(F)F)cc2C1=O the results were NLRP3 yeast inh 1.
`C=CCn1c(=O)c(C(=O)Nc2ccc(C)cc2)c(O)c2ccccc21` gave NALP1 yeast inh 21, NLRP3 yeast inh 18, Calb FLC 2, PolyA inhibitor -4 and T cruzi repl 4.
For O=C(Nc1cccc(-c2csc(Nc3cccc(C(F)(F)F)c3)n2)c1)c1ccccc1 the results were NLRP3 yeast inh 17, Calb FLC 4, PolyA inhibitor 7 and T cruzi repl 32.
For O=C(NCC1CCN(c2ccc(S(=O)(=O)N3CCOCC3)cc2)CC1)c1ccc(Cl)cc1 the results were NALP1 yeast inh 12, NLRP3 yeast inh 3, PolyA inhibitor -2, T cruzi repl 10 and L major viab 24.
`COc1ccc(C(C(=O)NC2CCCC2)N(C(=O)c2ccco2)c2cc3c(cc2C(C)=O)OCO3)cc1OC` (configuration not stated) gave NALP1 yeast inh 19, NLRP3 yeast inh -4, Calb FLC 3, PolyA inhibitor -9 and T cruzi repl 1.
COc1ccc(C(=O)NNC(=S)NC(=O)c2ccc(OC)cc2)cc1 was read as NALP1 yeast inh 2, NLRP3 yeast inh 45, Calb FLC 68, PolyA inhibitor 1 and T cruzi repl -28.
OCCN1CCN(CCOc2cccc(Cl)c2)CC1 was read as NALP1 yeast inh 18, NLRP3 yeast inh 9, Calb FLC 3, PolyA inhibitor -4, T cruzi repl 66* and L major viab 90*.
`Nc1ccc2nn(-c3ccc(F)cc3)nc2c1` gave NALP1 yeast inh 7, NLRP3 yeast inh 28, Calb FLC 49, PolyA inhibitor -15 and T cruzi repl -7.
For O=C(CCCl)N1CCCC2(CCCCC2)C1 the results were NALP1 yeast inh -14, NLRP3 yeast inh -12, Calb FLC 4, PolyA inhibitor 7 and T cruzi repl 1.
COc1ccc(CN2CCN(Cc3cccc4nonc34)CC2CCO)c(C)c1C (configuration not stated) was read as NALP1 yeast inh -3, NLRP3 yeast inh 5, Calb FLC -20, PolyA inhibitor 3, T cruzi repl 66* and L major viab 20.
`Cc1ccc(Nc2nc(CSc3nnc(-c4ccccc4)n3C)cs2)cc1` gave NALP1 yeast inh 17, NLRP3 yeast inh 12, Calb FLC -13, PolyA inhibitor -3, T cruzi repl 6 and L major viab 95*.
Screening O=C(NCCc1c[nH]c2ccccc12)C(=O)NCC1OCCN1S(=O)(=O)c1ccccc1 (configuration not stated) returned NALP1 yeast inh 2, NLRP3 yeast inh 21, Calb FLC 0, PolyA inhibitor 1, T cruzi repl -4 and L major viab 70*.
Cc1oc(-c2ccc(Cl)cc2)nc1CN1CCC(C(=O)NCCCN2CCOCC2)CC1 was read as NALP1 yeast inh 26, NLRP3 yeast inh 6, Calb FLC 5, PolyA inhibitor 13, T cruzi repl 26 and L major viab 101*.
Screening CC(=O)Nc1ccc(N(C(=O)Cc2c[nH]c3ccccc23)C(C(=O)NC2CCCCC2)c2ccco2)cc1 (configuration not stated) returned NALP1 yeast inh -35, NLRP3 yeast inh 10, Calb FLC 38, PolyA inhibitor 3, T cruzi repl -4 and L major viab 60*.
Screening CN(CC(O)COc1ccccc1F)C1CCCCC1 (configuration not stated) returned NALP1 yeast inh -10, NLRP3 yeast inh 28, Calb FLC -9, PolyA inhibitor 5, T cruzi repl -1 and L major viab 9.
`CN1CCN(C(=S)c2ccc(Cl)cc2)CC1` gave NALP1 yeast inh -13, NLRP3 yeast inh 5, Calb FLC -4, PolyA inhibitor 2, T cruzi repl -9 and L major viab 90*.
COc1ccc(C(=O)Nc2c3c(nn2-c2cccc(Cl)c2)CS(=O)C3)cc1 (configuration not stated) was read as NALP1 yeast inh 24, NLRP3 yeast inh 12, Calb FLC 0, PolyA inhibitor -5, T cruzi repl -21 and L major viab 98*.
`O=C(COC(=O)CNC(=O)c1ccc(Cl)cc1)Nc1ccc2c(c1)OCCO2` gave NALP1 yeast inh 5, NLRP3 yeast inh 14, Calb FLC -16, PolyA inhibitor -1, T cruzi repl 12 and L major viab 57*.
Screening O=c1cc(CN2CCN(C/C=C/c3ccccc3)CC2)c2cc(O)ccc2o1 returned NALP1 yeast inh 0, NLRP3 yeast inh 6, Calb FLC -11, PolyA inhibitor 7, T cruzi repl 58* and L major viab 51*.
CC(NC(=O)c1ccco1)c1ccc2c(c1)OCCO2 (configuration not stated) was read as NALP1 yeast inh 11, NLRP3 yeast inh 14, Calb FLC 0, PolyA inhibitor 15, T cruzi repl -5 and L major viab -5.
CNC(=O)COC(=O)[C@@H](Nc1ccc(S(=O)(=O)N2CCOCC2)cc1[N+](=O)[O-])C(C)C was read as NALP1 yeast inh 28, NLRP3 yeast inh 16, Calb FLC 3, PolyA inhibitor 23, T cruzi repl 0 and L major viab 55*.
O=C(Nc1ccc(N2CCCC2)c(Cl)c1)c1ccc2c(c1)OCCO2 was read as NLRP3 yeast inh 8, Calb FLC -8, PolyA inhibitor -1, T cruzi repl 59* and L major viab 3.
For COc1cc(CNCc2ccccn2)ccc1OCC(=O)NC(C)(C)C the results were NALP1 yeast inh 13, NLRP3 yeast inh 0, Calb FLC -1, PolyA inhibitor 9, T cruzi repl -45 and L major viab -1.
